Test results published in ChEMBL document CHEMBL4190234, “Design, synthesis and anticancer activity of new monastrol analogues bearing 1,3,4-oxadiazole moiety” (Eur J Med Chem, 2017).

What was measured:
Format in all cases: functional
SR = test: Growth inhibition of human SR cells at 10 uM incubated for 48 hrs by sulforhodamine B assay relative to control; conditions: read-out: GI
Summary of the method: (§1)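 NCI single-dose screen: cells grown in RPMI 1640 with 5% FBS and 2 mM L-glutamine, plated at 5,000–40,000 cells/well and preincubated 24 h at 37 °C, 5% CO2. Compounds taken from DMSO stock and tested at final 10 µM for 48 h. Cells fixed with TCA, stained with 0.4% SRB, absorbance read at 515 nm. Percentage growth calculated against untreated controls; controls held DMSO at the same dilution.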

UACC-257 = test: Growth inhibition of human UACC257 cells at 10 uM incubated for 48 hrs by sulforhodamine B assay relative to control; conditions: UACC-257, 48 h, read-out: GI; summary of the method: as §1
HCT-116 = test: Growth inhibition of human HCT116 cells at 10 uM incubated for 48 hrs by sulforhodamine B assay relative to control; conditions: HCT-116, 48 h, read-out: GI
Summary of the method: (§2)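 Single-dose screen at 10 μM final: cells in RPMI 1640, 5% FBS, 2 mM L-glutamine, plated 5,000–40,000/well, preincubated 24 h at 37°C, 5% CO2; drug 48 h; adherent cells fixed with 10% TCA, suspension cells with 16% TCA; SRB stain, absorbance 515 nm; percentage growth versus untreated control, with time-zero plates.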

COLO 205 = test: Growth inhibition of human COLO205 cells at 10 uM incubated for 48 hrs by sulforhodamine B assay relative to control; conditions: COLO 205, 48 h, read-out: GI; summary of the method: as §2
K562 = test: Growth inhibition of human K562 cells at 10 uM incubated for 48 hrs by sulforhodamine B assay relative to control; conditions: K562, 48 h, read-out: GI; summary of the method: as §2
PC-3 = test: Growth inhibition of human PC3 cells at 10 uM incubated for 48 hrs by sulforhodamine B assay relative to control; conditions: PC-3, 48 h, read-out: GI; summary of the method: as §2
OVCAR-4 = test: Growth inhibition of human OVCAR4 cells at 10 uM incubated for 48 hrs by sulforhodamine B assay relative to control; conditions: OVCAR-4, 48 h, read-out: GI; summary of the method: as §2
NCI-H460 = test: Growth inhibition of human NCI-H460 cells at 10 uM incubated for 48 hrs by sulforhodamine B assay relative to control; conditions: NCI-H460, 48 h, read-out: GI; summary of the method: as §2
SK-MEL-5 = test: Growth inhibition of human SK-MEL-5 cells at 10 uM incubated for 48 hrs by sulforhodamine B assay relative to control; conditions: SK-MEL-5, 48 h, read-out: GI; summary of the method: as §1
Hs-578T = test: Growth inhibition of human Hs 578T cells at 10 uM incubated for 48 hrs by sulforhodamine B assay relative to control; conditions: read-out: GI; summary of the method: as §2
OVCAR-5 = test: Growth inhibition of human OVCAR5 cells at 10 uM incubated for 48 hrs by sulforhodamine B assay relative to control; conditions: OVCAR-5, 48 h, read-out: GI; summary of the method: as §2
NCI/ADR-RES = test: Growth inhibition of human NCI/ADR-RES cells at 10 uM incubated for 48 hrs by sulforhodamine B assay relative to control; conditions: read-out: GI; summary of the method: as §2
SNB-75 = test: Growth inhibition of human SNB75 cells at 10 uM incubated for 48 hrs by sulforhodamine B assay relative to control; conditions: SNB-75, 48 h, read-out: GI; summary of the method: as §1
HCC 2998 = test: Growth inhibition of human HCC2998 cells at 10 uM incubated for 48 hrs by sulforhodamine B assay relative to control; conditions: HCC 2998, 48 h, read-out: GI; summary of the method: as §2
SNB-19 = test: Growth inhibition of human SNB19 cells at 10 uM incubated for 48 hrs by sulforhodamine B assay relative to control; conditions: SNB-19, 48 h, read-out: GI; summary of the method: as §1
UACC-62 = test: Growth inhibition of human UACC62 cells at 10 uM incubated for 48 hrs by sulforhodamine B assay relative to control; conditions: UACC-62, 48 h, read-out: GI; summary of the method: as §1
SK-MEL-2 = test: Growth inhibition of human SK-MEL-2 cells at 10 uM incubated for 48 hrs by sulforhodamine B assay relative to control; conditions: SK-MEL-2, 48 h, read-out: GI; summary of the method: as §1
U-251 = test: Growth inhibition of human U251 cells at 10 uM incubated for 48 hrs by sulforhodamine B assay relative to control; conditions: U-251, 48 h, read-out: GI; summary of the method: as §1
LOX IMVI = test: Growth inhibition of human LOXIMVI cells at 10 uM incubated for 48 hrs by sulforhodamine B assay relative to control; conditions: read-out: GI; summary of the method: as §2
786-0 = test: Growth inhibition of human 786-0 cells at 10 uM incubated for 48 hrs by sulforhodamine B assay relative to control; conditions: 786-0, 48 h, read-out: GI; summary of the method: as §2
HOP-62 = test: Growth inhibition of human HOP62 cells at 10 uM incubated for 48 hrs by sulforhodamine B assay relative to control; conditions: HOP-62, 48 h, read-out: GI; summary of the method: as §2
DU-145 = test: Growth inhibition of human DU145 cells at 10 uM incubated for 48 hrs by sulforhodamine B assay relative to control; conditions: DU-145, 48 h, read-out: GI; summary of the method: as §2
Malme-3M = test: Growth inhibition of human MALME-3M cells at 10 uM incubated for 48 hrs by sulforhodamine B assay relative to control; conditions: read-out: GI; summary of the method: as §2
TK-10 = test: Growth inhibition of human TK10 cells at 10 uM incubated for 48 hrs by sulforhodamine B assay relative to control; conditions: TK-10, 48 h, read-out: GI; summary of the method: as §1
CAKI-1 = test: Growth inhibition of human Caki1 cells at 10 uM incubated for 48 hrs by sulforhodamine B assay relative to control; conditions: CAKI-1, 48 h, read-out: GI; summary of the method: as §2
MDA-MB-231 = test: Growth inhibition of human MDA-MB-231 cells at 10 uM incubated for 48 hrs by sulforhodamine B assay relative to control; conditions: MDA-MB-231, 48 h, read-out: GI; summary of the method: as §2
MCF7 = test: Growth inhibition of human MCF7 cells at 10 uM incubated for 48 hrs by sulforhodamine B assay relative to control; conditions: MCF7, 48 h, read-out: GI; summary of the method: as §2
A498 = test: Growth inhibition of human A498 cells at 10 uM incubated for 48 hrs by sulforhodamine B assay relative to control; conditions: A498, 48 h, read-out: GI; summary of the method: as §2
RPMI-8226 = test: Growth inhibition of human RPMI8226 cells at 10 uM incubated for 48 hrs by sulforhodamine B assay relative to control; conditions: RPMI-8226, 48 h, read-out: GI; summary of the method: as §2
MDA-MB-435 = test: Growth inhibition of human MDA-MB-435 cells at 10 uM incubated for 48 hrs by sulforhodamine B assay relative to control; conditions: MDA-MB-435, 48 h, read-out: GI; summary of the method: as §2
MDA-MB-468 = test: Growth inhibition of human MDA-MB-468 cells at 10 uM incubated for 48 hrs by sulforhodamine B assay relative to control; conditions: MDA-MB-468, 48 h, read-out: GI; summary of the method: as §2
KM12 = test: Growth inhibition of human KM12 cells at 10 uM incubated for 48 hrs by sulforhodamine B assay relative to control; conditions: KM12, 48 h, read-out: GI; summary of the method: as §2

| SMILES | inhibition of growth at 10 µM (SR) | inhibition of growth at 10 µM (UACC-257) | inhibition of growth at 10 µM (HCT-116) | inhibition of growth at 10 µM (COLO 205) | inhibition of growth at 10 µM (K562) | inhibition of growth at 10 µM (PC-3) | inhibition of growth at 10 µM (OVCAR-4) | inhibition of growth at 10 µM (NCI-H460) | inhibition of growth at 10 µM (SK-MEL-5) | inhibition of growth at 10 µM (Hs-578T) | inhibition of growth at 10 µM (OVCAR-5) | inhibition of growth at 10 µM (NCI/ADR-RES) | inhibition of growth at 10 µM (SNB-75) | inhibition of growth at 10 µM (HCC 2998) | inhibition of growth at 10 µM (SNB-19) | inhibition of growth at 10 µM (UACC-62) | inhibition of growth at 10 µM (SK-MEL-2) | inhibition of growth at 10 µM (U-251) | inhibition of growth at 10 µM (LOX IMVI) | inhibition of growth at 10 µM (786-0) | further results |
| --- | --- | --- | --- | --- | --- | --- | --- | --- | --- | --- | --- | --- | --- | --- | --- | --- | --- | --- | --- | --- | --- |
| CCOC(=O)C1=C(C)NC(SCc2nnc(-c3ccc(Cl)cc3)o2)=NC1c1ccccc1 (stereo unspecified) | 24.9% | 25.9% | 36.8% | 10.4% | 25.2% | 42.2% | < 10% | < 10% | < 10% | < 10% | < 10% | < 10% | < 10% | < 10% | 11.7% | 34.9% | 34.5% | 21.2% | 11.1% | 31.4% | inhibition of growth at 10 µM (HOP-62): 27.8%; inhibition of growth at 10 µM (DU-145): < 10%; inhibition of growth at 10 µM (Malme-3M): < 10%; inhibition of growth at 10 µM (TK-10): 30.8%; inhibition of growth at 10 µM (CAKI-1): 22.3%; inhibition of growth at 10 µM (MDA-MB-231): < 10%; inhibition of growth at 10 µM (MCF7): 18.2%; inhibition of growth at 10 µM (A498): < 10%; inhibition of growth at 10 µM (RPMI-8226): 27.3%; inhibition of growth at 10 µM (MDA-MB-435): < 10%; inhibition of growth at 10 µM (MDA-MB-468): 14.7%; inhibition of growth at 10 µM (KM12): 10.3% |
| CCOC(=O)C1=C(C)NC(SCc2nnc(-c3ccc(Cl)cc3)o2)=NC1c1ccc(Cl)cc1 (stereo unspecified) | 57.1% | 13.1% | 53.8% | 20.4% | 44.2% | 51.2% | 30% | 21.1% | 59.1% | 16.3% | 10.4% | 30.1% | 26.3% | 20.1% | 27% | 50.1% | < 10% | 26.1% | 23.1% | 16.6% | inhibition of growth at 10 µM (HOP-62): < 10%; inhibition of growth at 10 µM (DU-145): 12.8%; inhibition of growth at 10 µM (Malme-3M): 18.3%; inhibition of growth at 10 µM (TK-10): 22.5%; inhibition of growth at 10 µM (CAKI-1): 38.4%; inhibition of growth at 10 µM (MDA-MB-231): 37.3%; inhibition of growth at 10 µM (MCF7): 51%; inhibition of growth at 10 µM (A498): 19.3%; inhibition of growth at 10 µM (RPMI-8226): 64.2%; inhibition of growth at 10 µM (MDA-MB-435): 30.4%; inhibition of growth at 10 µM (MDA-MB-468): 51%; inhibition of growth at 10 µM (KM12): 30.3% |
| CCOC(=O)C1=C(C)NC(SCc2nnc(-c3ccc(Cl)cc3)o2)=NC1c1ccc(F)cc1 (stereo unspecified) | 16.7% | < 10% | 21.7% | < 10% | 14.4% | 23.4% | < 10% | < 10% | 12.5% | < 10% | < 10% | < 10% | < 10% | < 10% | 11.6% | 10.7% | < 10% | 10.1% | < 10% | 10.7% | inhibition of growth at 10 µM (HOP-62): < 10%; inhibition of growth at 10 µM (DU-145): < 10%; inhibition of growth at 10 µM (Malme-3M): < 10%; inhibition of growth at 10 µM (TK-10): 13.9%; inhibition of growth at 10 µM (CAKI-1): 17.5%; inhibition of growth at 10 µM (MDA-MB-231): < 10%; inhibition of growth at 10 µM (MCF7): 13.3%; inhibition of growth at 10 µM (A498): 12.3%; inhibition of growth at 10 µM (RPMI-8226): 25.8%; inhibition of growth at 10 µM (MDA-MB-435): < 10%; inhibition of growth at 10 µM (MDA-MB-468): 17.1%; inhibition of growth at 10 µM (KM12): < 10% |
